Experimental findings from ChEMBL document CHEMBL3588823, “Design, synthesis and biological evaluation of novel 5-oxo-2-thioxoimidazolidine derivatives as potent androgen receptor antagonists” (Eur J Med Chem, 2015) are described below.

One data set has as its system LNCaP. The experiment in a line: Antiproliferative activity against human LNCAP cells after 3 days. Type of data set: functional, cell-based. The following applies: Homo sapiens, LNCaP, 72 h; read-out: IC50. A digest of the protocol:
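LNCaP cells seeded at 10,000 per well in RPMI 1640 with 10% charcoal-stripped serum and 1% AAS, then held 3 days at 37 °C. Medium was then replaced with serial compound dilutions, either without DHT (agonism mode) or with DHT (antagonism mode).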

In a further data set the target is T1, Androgen receptor (Homo sapiens, UniProt P10275).
T1 sequence (P10275 whole entry): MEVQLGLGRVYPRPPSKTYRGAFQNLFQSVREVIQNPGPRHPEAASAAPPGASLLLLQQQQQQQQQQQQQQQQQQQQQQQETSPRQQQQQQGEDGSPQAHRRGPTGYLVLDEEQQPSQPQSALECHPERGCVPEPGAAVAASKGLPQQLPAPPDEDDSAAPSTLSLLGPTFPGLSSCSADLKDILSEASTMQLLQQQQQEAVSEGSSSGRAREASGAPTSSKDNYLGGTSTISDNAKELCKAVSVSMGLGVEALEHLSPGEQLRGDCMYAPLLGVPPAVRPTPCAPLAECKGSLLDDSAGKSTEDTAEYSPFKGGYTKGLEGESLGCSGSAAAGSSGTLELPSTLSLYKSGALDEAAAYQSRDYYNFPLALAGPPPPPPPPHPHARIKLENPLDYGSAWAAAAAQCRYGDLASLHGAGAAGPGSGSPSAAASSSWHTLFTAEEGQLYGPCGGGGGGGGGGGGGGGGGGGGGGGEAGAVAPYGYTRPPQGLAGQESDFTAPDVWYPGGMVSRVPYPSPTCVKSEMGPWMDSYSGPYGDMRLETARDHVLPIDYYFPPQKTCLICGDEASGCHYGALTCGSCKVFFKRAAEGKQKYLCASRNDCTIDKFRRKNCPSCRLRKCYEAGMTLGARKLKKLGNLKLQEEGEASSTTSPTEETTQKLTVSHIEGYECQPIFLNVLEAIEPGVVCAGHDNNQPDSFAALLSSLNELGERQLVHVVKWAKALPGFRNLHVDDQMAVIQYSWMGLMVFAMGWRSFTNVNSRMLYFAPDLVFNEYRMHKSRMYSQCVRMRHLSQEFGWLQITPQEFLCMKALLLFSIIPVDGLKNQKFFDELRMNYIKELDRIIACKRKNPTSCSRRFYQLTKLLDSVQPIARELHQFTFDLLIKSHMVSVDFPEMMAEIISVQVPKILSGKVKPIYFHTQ
Kind of data set: Antagonist activity at androgen receptor (unknown origin).

In data set [1] the test system is Rattus norvegicus. Kind of data set: Half life in rat at 5 mg/kg, po. Type of data set: ADME, organism-based. To be noted: in vivo. A digest of the protocol: (§1)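 Rats (n = 3) were given a single 5 mg/kg oral dose in 0.5% HPMC. Blood was taken into EDTA tubes at 15 and 30 min and 1, 2, 4, 8 and 24 h. Plasma was obtained by centrifugation and proteins were precipitated with acetonitrile. Bioavailability was calculated against a 1 mg/kg iv dose.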

A short description of data set [2]: Half life in rat at 1 mg/kg, iv. It is filed as ADME, organism-based. The following applies: in vivo. A digest of the protocol: (§2)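 Rats (n = 3) were given a single 1 mg/kg iv dose in 20% hydroxypropyl-β-cyclodextrin. Blood was taken into EDTA tubes at 5, 15 and 30 min and 1, 2, 4, 8 and 24 h. Plasma was obtained by centrifugation and proteins were precipitated with acetonitrile before analysis.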

Data set [3] can be described thus: Tmax in rat at 5 mg/kg, po. The following applies: in vivo. It is filed as ADME, organism-based. A digest of the protocol: as §1
Data set [4] in a line: Tmax in rat at 1 mg/kg, iv. Type of data set: ADME, organism-based. The following applies: in vivo. A digest of the protocol:
as §2

Data set [5] in a line: Cmax in rat at 5 mg/kg, po. Type of data set: ADME, organism-based. Details: dose 5 mg/kg, route oral. The following applies: in vivo. In short, it runs like this: as §1
A short description of data set [6]: Cmax in rat at 1 mg/kg, iv. To be noted: in vivo. Type of data set: ADME, organism-based. Details: dose 1 mg/kg, route intravenous. A digest of the protocol: as §2
Data set [7] in a line: AUC (0 to time) in rat at 5 mg/kg, po. Type of data set: ADME, organism-based. To be noted: in vivo. A digest of the protocol: (§3)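 Rats (n = 3) received a single 5 mg/kg oral dose in 0.5% HPMC. EDTA blood samples were taken at 15 and 30 min and at 1, 2, 4, 8 and 24 h. Plasma was obtained by centrifugation, mixed with acetonitrile:H2O (1:1 v/v) and precipitated with acetonitrile.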

The nature of data set [8]: AUC (0 to time) in rat at 1 mg/kg, iv. It is filed as ADME, organism-based. To be noted: in vivo. In short, it runs like this:
(§4)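 Rats (n = 3) given a single 1 mg/kg iv dose in 20% HP-b-CD. Blood was drawn into EDTA tubes at 5, 15 and 30 min and at 1, 2, 4, 8 and 24 h. Plasma was separated by centrifugation, mixed with acetonitrile:H2O (1:1 v/v) and protein-precipitated with acetonitrile.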

A short description of data set [9]: AUC (0 to infinity) in rat at 5 mg/kg, po. It is filed as ADME, organism-based. The arrangement: dose 5 mg/kg, route oral, time infinity. The following applies: in vivo. In short, it runs like this:
as §3

A short description of data set [10]: AUC (0 to infinity) in rat at 1 mg/kg, iv. It is filed as ADME, organism-based. The arrangement: dose 1 mg/kg, route intravenous, time infinity. To be noted: in vivo. A digest of the protocol:
as §4

For data set [11], the system named is Rattus norvegicus. The experiment in a line: Volume of distribution in rat at 5 mg/kg, po. To be noted: in vivo. Type of data set: ADME, organism-based. A digest of the protocol:
as §1

The nature of data set [12]: Volume of distribution in rat at 1 mg/kg, iv. It is filed as ADME, organism-based. To be noted: in vivo. In short, it runs like this: as §2
Data set [13] deals with Rattus norvegicus. The experiment in a line: Clearance in rat at 5 mg/kg, po. Type of data set: ADME, organism-based. To be noted: in vivo. A digest of the protocol: as §1
The nature of data set [14]: Clearance in rat at 1 mg/kg, iv. Type of data set: ADME, organism-based. The following applies: in vivo. A digest of the protocol: as §2
A short description of data set [15]: MRT (last) in rat at 5 mg/kg, po. It is filed as ADME, organism-based. The following applies: in vivo. In short, it runs like this:
as §1

The nature of data set [16]: MRT (last) in rat at 1 mg/kg, iv. Type of data set: ADME, organism-based. To be noted: in vivo. A digest of the protocol: as §2
A short description of data set [17]: MRT (INF) in rat at 5 mg/kg, po. To be noted: in vivo. It is filed as ADME, organism-based. A digest of the protocol:
as §1

Data set [18] in a line: MRT (INF) in rat at 1 mg/kg, iv. It is filed as ADME, organism-based. To be noted: in vivo. In short, it runs like this:
as §2

The subject of data set [19] is Rattus norvegicus. Kind of data set: Volume of distribution at steady state in rat at 5 mg/kg, po. Type of data set: ADME, organism-based. The following applies: in vivo. In short, it runs like this:
as §1

A short description of data set [20]: Volume of distribution at steady state in rat at 1 mg/kg, iv. It is filed as ADME, organism-based. The following applies: in vivo, read-out: Vdss. A digest of the protocol:
as §2

The nature of data set [21]: Oral bioavailability in rat at 5 mg/kg. To be noted: in vivo. Type of data set: ADME, organism-based. In short, it runs like this:
as §1

With `N#Cc1ccc(N2C(=O)[C@]3(CCOC3)N(c3ccc(C(N)=O)c(F)c3)C2=S)cc1C(F)(F)F`, the IC50 in the data set on LNCaP worked out at 71.4 nM. The same compound showed an inhibition constant (Ki) on Androgen receptor of 14.1 nM. Besides, the t1/2 with Rattus norvegicus [1] amounted to 1.8 h. In [2], the half-life was 90 min. Besides, the results for the time to peak (Tmax) in data set [3] and in data set [4] were 2 h and 4.98 min, respectively. In addition, the values for the Cmax in data set [5] and in data set [6] were 261 ng/mL and 185 ng/mL, respectively. For the same compound, the area under the curve (AUC) was found to be 1280 ng·h/mL in [7] and 295 ng·h/mL in [8]. For the same compound, the results for the area under the curve AUC(0-inf) in data set [9] and in data set [10] were 1390 ng·h/mL and 303 ng·h/mL, respectively. Further, the Vd with Rattus norvegicus [11] stood at 9.4 L/kg; in [12], 7 L/kg; in [20] it was 6.1 L/kg. In the data set with Rattus norvegicus [13], the CL stood at 3.6 L/h/kg. Moreover, the clearance in [14] was 55 mL/min/kg. In addition, the mean residence time MRT last was 3.1 h in data set [15] and 1.6 h in [16]. Also, the values for the MRT inf in data set [17] and in data set [18] were 3.7 h and 1.8 h, respectively. The compound further showed a Vdss with Rattus norvegicus [19] of 22.3 L/kg. The compound also returned a bioavailability in [21] of 87%.
